Test system: MS2 coat protein
Experiment: apparent Kd, MS2 coat protein; higher = weaker binding; RNA-MaP array
Procedure, shortened: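 Designs measured on fewer than 10 clusters were excluded from the data. The rest were RNAs transcribed from sequenced DNA templates on an Illumina sequencing chip and incubated at room temperature, with or without input ligand, with fluorescently labeled MS2 coat protein at 1.5 nM to 3 μM for 0.8–1.5 h at the lowest to 10–20 min at the highest concentrations. Apparent Kd is the median of the per-cluster binding-curve fits.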

[1] = designed as: OFF switch for theophylline, no ligand
[2] = ligand present: theophylline, designed as: OFF switch for theophylline
[3] = designed as: OFF switch for flavin mononucleotide, no ligand
[4] = ligand present: flavin mononucleotide, designed as: OFF switch for flavin mononucleotide
[5] = designed as: ON switch for tryptophan, no ligand
[6] = ligand present: tryptophan, designed as: ON switch for tryptophan
[7] = designed as: ON switch for flavin mononucleotide, no ligand
[8] = ligand present: flavin mononucleotide, designed as: ON switch for flavin mononucleotide

Row | Sequence | apparent Kd [3] | apparent Kd [4] | also measured
1 | CAGCAACAAUUGGAUACCAGCCAUUACAGGUAUCAUUAUAACAUGAGGAUCACCCAUGUAGGCCCUUGGCAGCCAUUGGUGUAAG |  |  | apparent Kd [1]: 39.1 nM; apparent Kd [2]: 106 nM
2 | ACUGAUUAUGUGAGGAUAUCGCUUUCAGGCAGAAACGAGAAGGCACAUGAGGAUCACCCAUGUUACGUCCACUG | 6.64 nM | 9.56 nM | 
3 | GGGUAACAUGAGGAUCACCCAUGUGAGGAUAUCCAUUGUUGGCGACCGGUACGACCACGGAGAAGGCACAGUUC | 35 nM | 69.5 nM | 
4 | CACAUGAGGAUCACCCAUGUGUGGUGGGUGGUGCAACAUUGUAAGGAUAUAAUGGACGUCGGCCCUUAGAAGGUACAUUGUACG | 139 nM | 110 nM | 
5 | CCUGCAGGUCAGGAUAUCAUAUCUGGCUAACUAUGAGAAGGGACAACAUGAGGAUCACCCAUGUGGUGAUAACA | 666 nM | 509 nM | 
6 | AAUAUAGCAGGAUAUACAGAACACCAAUAGACUUCGUUUAGACAUGAGGAUCACCCAUGUAGAAGGGCUCAGAC | 9.85 nM | 9.18 nM | 
7 | CCACGACUAGGAUAUACCUAUGUUCACUCGUGAUCAAGGACACAUGAGGAUCACCCAUGUAGAAGGAGUCGCUA | 8.84 nM | 10.6 nM | 
8 | GUAUUACGGACGGCCGCCACUGUGGGACAUGAGGAUCACCCAUGUGGCGCUACUUACAAGUGCGACAGGACCGGGUCAUGGUUUG |  |  | apparent Kd [5]: 811 nM; apparent Kd [6]: 301 nM
9 | GUCAUUCAAGUGAGGAUAUCUGCGAUGCCGAAAGGAGAGAAGGCACAUGAGGAUCACCCAUGUGGUGUUUAUAU | 34.5 nM | 57.4 nM | 
10 | AGUGGGUUUCAGGAUAUAAUAUUAUCAACCAUAUUAGAAGGGAAUACAUGAGGAUCACCCAUGUUGAGUAUACG | 11.7 nM | 9.38 nM | 
11 | GUUUUCAACUUGUAGGAUAUUUCUCACGAGACAUGAGGAUCACCCAUGUAGUGAACCAGGGAUCGAAAGAAGGACAUCAUGACGGU |  |  | apparent Kd [7]: 75.2 nM; apparent Kd [8]: 49.9 nM
12 | AGGCCCUCACAUGAGGAUCACCCAUGUACGUACGCAGGUGGAAGAAGGCCGGUACAACCUAAUCCGGAGGAUAUUCGAAUUAAC | 372 nM | 199 nM | 
13 | CCACCAACAGGAUAUACGCUGAGGUUUUCUAACGGUCAUGUACAUGAGGAUCACCCAUGUAGAAGGGUUGUAGG | 37 nM | 55.6 nM | 
14 | GUCAGGCAACAGAAGGGAGGAUAUAACCGACAUGAGGAUCACCCAUGUGUAAAAGAAACAGUCGCUCAGGAUAUGUUCAACGUG |  |  | apparent Kd [7]: 15.9 nM; apparent Kd [8]: 9.36 nM
15 | CAAGAAUGACGUACAGAUAACAAUAACGAUACCAGUACAUCAUUAUACCCUUGGCAGCGUUUCACAUGAGGAUCACCCAUGUACA |  |  | apparent Kd [1]: 17.4 nM; apparent Kd [2]: 18.4 nM
16 | CCAGGACAUGAGGAUCACCCAUGUCAACAUCAAAUAAGCGCGUAGGAUAUCAAUACUGAAAGCUUUGAGAAGGACGAGAGGGUA |  |  | apparent Kd [7]: 22.8 nM; apparent Kd [8]: 17.8 nM
17 | CCCUCUUUAUAGGAUAUGUAGACCAUGGGACAAACAGAAGGAUAGACAUGAGGAUCACCCAUGUGGGAAAACUU | 31.8 nM | 30.4 nM | 
18 | GAACUUCGAGUCAGGAUAUGUACAUCAAAACCAAAACAGAAGGGACAUGAGGAUCACCCAUGUGAGCUAGGAUU | 14.3 nM | 14.4 nM | 
19 | GGUCUACAUGAGGAUCACCCAUGUGAGUUCACGGCAGGAUAUGGGUGCCUUUUUAGGCUACCAGAAGGGCCCUCUG |  |  | apparent Kd [7]: 38.1 nM; apparent Kd [8]: 19.2 nM
20 | ACUCAGUCAGGAUAUAGAGCCGCACGAGAUCGUGACUCGAUCUAGAAGGGACAUGAGGAUCACCCAUGUUAAGA | 12.7 nM | 20.8 nM | 
21 | AAACGGUAAGGAUAUCCACCAGGAUUGGAGCCACCUAAUUCGGAGAAGGUACAUGAGGAUCACCCAUGUCGGGU | 146 nM | 124 nM | 
22 | UGAGUUUACUGAGGAUAUUCGGGUCCGACGACAUGAGGAUCACCCAUGUUAGUAAUGCUGCAAGGGAAGAAGGCAGAAAGAACU | 13.7 nM | 10.7 nM | 
23 | UGGGCGGAAGGAUAUACAUGAGGAUCACCCAUGUGUCUUUUGCUGAUGGGUGCAUAGUGUAGAAGGUCCAGUGU | 93.7 nM | 38.8 nM | 
24 | UAGACCGAAGGAUAUACAUGAGGAUCACCCAUGUCAAGGACAUACCCACGAAAGGCACGUAGAAGGUCGGCAUA | 18.2 nM | 33.1 nM | 
25 | CUCACCUCGUGGAAGGAUAUACACUUUAGCACAUGAGGAUCACCCAUGUCCGCCGCAAAUCCUAGGUAGAAGGUCCGCAACAUUCG |  |  | apparent Kd [7]: 23.5 nM; apparent Kd [8]: 18 nM
26 | GACGGACAUGAGGAUCACCCAUGUUCUGGCAGCGUAGGAUAUGAAGGGAUGAUUGUACGUUCAGAAGGACGACCUG |  |  | apparent Kd [7]: 10.3 nM; apparent Kd [8]: 7.53 nM
27 | CAUGUAGGCGAGAAGGCAACCGCGGUCCGGGAUUGAGGAUAUCGGCCAGGUGAUCCCGCCCAACAUGAGGAUCACCCAUGUAGC | 339 nM | 202 nM | 
28 | CGGUGAUAUGAAGGAUAUGCACAUGAGGAUCACCCAUGUAACCACUAGAACAAAACGUAGUAACCGCAGAAGGUCAGCAGUAGU |  |  | apparent Kd [7]: 23.6 nM; apparent Kd [8]: 14.5 nM

Row | Sequence | apparent Kd [3] | apparent Kd [4] | also measured
29 | ACAACGUAACGAGGAUAUAAUCUAAAAGUUCGGUGACGUAGACAUGAGGAUCACCCAUGUUAGUAUUAGAAGGCGUUCGGCGGG | 14.4 nM | 41.9 nM | 
30 | AAAAUACAUGAGGAUCACCCAUGUCGCAAAUGCAUAGGAUAUGAUGAUGCUAAACACGCAUCAGAAGGAUGUAGAA |  |  | apparent Kd [7]: 10.9 nM; apparent Kd [8]: 9.52 nM
31 | UUACGGGAAGGAUAUCAUUGAAGGUACAUGAGGAUCACCCAUGUCUGAUGCGCAUCGCCGUGAGAAGGUCCUGCUU | 38.2 nM | 14.9 nM | 
32 | CUACAUGAGGAUCACCCAUGUGCCUCUGGUCAGGGUCACUACGAGGAUAUAAUAGUUUAGACGAGUUAGAAGGCGUAUGAGUUA | 111 nM | 77.4 nM | 
33 | CUGUACCGAAUAGGAUAUGAAAAGAAGGUAAAUUCAGAAGGAUUCAAUUAAUUUACAUGAGGAUCACCCAUGUCUAAGCAAACA |  |  | apparent Kd [7]: 12.2 nM; apparent Kd [8]: 8.39 nM
34 | AGUACAUCGGAGAAGGUGCAAGGUUAGCUUUCGCAAGGAUAUCCACACCCUUAGUACAGUGCUACAUGAGGAUCACCCAUGUUA | 10.1 nM | 10.2 nM | 
35 | AAAACUUCUAAGAAGGUGAUUUGGGCAUAUCGUCGUUUUACAUGAGGAUCACCCAUGUUUAACGUCAAGGAUAUUAGGGAUUCC | 6.11 nM | 5.9 nM | 
36 | CAAUGCGGUUAGGAUACCAGCGACACACACUUCUCACAACACAUGAGGAUCACCCAUGUCCGCCCUUGGCAGCCUUGACUAAGGU |  |  | apparent Kd [1]: 30.1 nM; apparent Kd [2]: 146 nM
37 | CGGCCACAUGAGGAUCACCCAUGUAGUUCGUCUAAAGGAUAUCCAGGUGGGUGACUCCAAGGAGAAGGUUAGGACG |  |  | apparent Kd [7]: 54.7 nM; apparent Kd [8]: 39.3 nM
38 | UCCGGUGACCUAGGAUAUCGUUCAACUAACAUGAGGAUCACCCAUGUGGUCUGUUUUAUGCCUGUCGAGAAGGAGGUGGAUAAG | 64.2 nM | 55.6 nM | 
39 | GAUUCGCAGUCGGCCGCCACUAACAUGAGCUGCUAGUUAUUAUCACAUGAGGAUCACCCAUGUCUUAGGACCGGGACAACCUGUU |  |  | apparent Kd [5]: 77.7 nM; apparent Kd [6]: 71 nM
40 | ACCCGCUCCUGAGGAUAUCCGGCAUGACAUGAGGAUCACCCAUGUGGGCUCGUGGAGGGAGUGCAGGAGAAGGCAGUAGGCGCU | 35.7 nM | 82.6 nM | 
41 | ACGAUGAUAGAAGGAUAUAGGCCGAACAUGAGGGACAUGAGGAUCACCCAUGUGACAGUCGGACCCUAGAAGGUCUCGAUACUC | 21.2 nM | 15.1 nM | 
42 | CAAUGGGAACCAUAUGUUUACAUGAGGAUCACCCAUGUUACAUAGGAUAUCUCGGUUGGGUUCGUAGAGAAGGAUGUAGAGUAG | 5.28 nM | 5.3 nM | 
43 | CAGGAUCCGAAGAAGGGCAUCGGCCACAGGGCUGCAGGAUAUUCAAUUCAUGCAACAUGAGGAUCACCCAUGUAAUGGGCCGUU | 27.5 nM | 22.3 nM | 
44 | AACAUACAUGAGGAUCACCCAUGUCAAGAGAUGAAAGGAUAUAACUCUAUCAGGGUAAAGUAAGAAGGUUCGACUA |  |  | apparent Kd [7]: 23.5 nM; apparent Kd [8]: 20.1 nM
45 | CUCGGAAACGGAGGAUAUAGCUGAAGAGGAUUACUAGAAGGCCGAGACAUGAGGAUCACCCAUGUUUUCUCAAGUCGCAGUUUA | 7.93 nM | 9.48 nM | 
46 | CUCGAAUUAUCAGGAUAUCCACAAUUCGAAGAAGGAGAAGGGAUGGCAGGGCUAACAUGGAACAUGAGGAUCACCCAUGUGCAA |  |  | apparent Kd [7]: 11.2 nM; apparent Kd [8]: 9.94 nM
47 | ACAUGAGGAUCACCCAUGUUAUAGGGCAGGGAACGGAGCAUCUAGGAUAUUGUACACCGGCUACACAAGAAGGAGACCGAAGCU | 15.7 nM | 12.3 nM | 
48 | AGAUCGCAAUAAGGAUAUGCACCUAAGACUCAAAGAACUCUUGACAUGAGGAUCACCCAUGUAACGCAGAAGGUAUAUGACUCA |  |  | apparent Kd [7]: 21 nM; apparent Kd [8]: 15.1 nM
49 | GAUCGUUGGGUAAGGAUAUAAGUUUAUUGCUUGGGUUAGAAGGUACAUGAGGAUCACCCAUGUAGGUGAGUCAC | 76.2 nM | 61.8 nM | 
50 | UCAAAAUGAUAGAAGGAGGCAAUACUCGCACCUAACAUGAGGAUCACCCAUGUCUGCAGGUUGACCUAGGAUAUAUGCAGUGGA |  |  | apparent Kd [7]: 14.6 nM; apparent Kd [8]: 9.35 nM
51 | UGCACCGCAGGAUAUACAAUGGAGGACGUUGUGAAUCAUAGACAUGAGGAUCACCCAUGUAGAAGGGCGUAUAA | 34 nM | 78.5 nM | 
52 | CGGAAUUCAGGAUAUGGCAUAUCCUACAUGAGGAUCACCCAUGUAUGACCCGUGUGCCGGCCAGAAGGGAACGCUG | 10.8 nM | 12 nM | 
53 | UUUUACGCAAGUAAUUCCCGGGAACCGGAUACCAGCUCCUCCAACAGCCCUUGGCAGCCGACCACAUGAGGAUCACCCAUGUUUC |  |  | apparent Kd [1]: 11.7 nM; apparent Kd [2]: 19.3 nM
54 | ACAUAGUAAGGAUAUCUCCUGUUCGAGAAAGAGAGGCAUAAAGAGAAGGUACAUGAGGAUCACCCAUGUGACGA | 7.51 nM | 7.26 nM | 
55 | UUGUCACAUGAGGAUCACCCAUGUAAGAGAUUCCAAGGAUAUAUUAUCGGGUAAAAUGAAAUAGAAGGUGGUCAGA |  |  | apparent Kd [7]: 90.3 nM; apparent Kd [8]: 65.6 nM

From the EternaBench riboswitch data
